Reference: ChEMBL document CHEMBL1687778, “Genetic determinants involved in the susceptibility of Pseudomonas aeruginosa to beta-lactam antibiotics” (2010)

What was measured:
[1] = test system: Pseudomonas aeruginosa; assay: Antimicrobial activity against Pseudomonas aeruginosa PA14 PA2487 harboring mutation in hypothetical protein by Etest method; type: functional
In short: (§1)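 Overnight LB cultures (37°C) diluted in sterile 0.85% NaCl to about 1 × 10^7 CFU/ml. 100 µl spread on Mueller-Hinton agar, one Etest strip per plate, 18 h at 37°C. Ceftazidime, imipenem and meropenem tested. Wild-type PA14 plate included in each set. Each mutant verified in triplicate.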

[2] = test system: Pseudomonas aeruginosa; assay: Antimicrobial activity against Pseudomonas aeruginosa PA14 PA0503 harboring mutation in Putative biotin synthesis protein BioC by Etest method; type: functional; in short: as §1
[3] = test system: Pseudomonas aeruginosa; assay: Antimicrobial activity against Pseudomonas aeruginosa PA14 PA3247 harboring mutation in putative aspartyl aminopeptidase by Etest method; type: functional; in short: as §1
[4] = test system: Pseudomonas aeruginosa; assay: Antimicrobial activity against Pseudomonas aeruginosa PA14 PA14_23420 harboring mutation in putative zinc-binding dehydrogenase by Etest method; type: functional; in short: as §1
[5] = test system: Pseudomonas aeruginosa; assay: Antimicrobial activity against Pseudomonas aeruginosa PA14 PA5003 harboring mutation in conserved hypothetical protein by Etest method; type: functional
In short: (§2)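 Etest MIC. Overnight LB cultures at 37°C were diluted in sterile 0.85% NaCl to about 1 × 10^7 CFU/ml. 100 µl was spread on Mueller-Hinton agar, one strip was placed per plate, and plates were incubated at 37°C for 18 h. Equal cell numbers were seeded per plate, and results were verified in triplicate. PA14 wild type was included in each set as a susceptibility control.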

[6] = test system: Pseudomonas aeruginosa; assay: Antimicrobial activity against Pseudomonas aeruginosa PA14 PA4393 harboring mutation in putative permease by Etest method; type: functional; in short: as §2
[7] = test system: Pseudomonas aeruginosa; assay: Antimicrobial activity against Pseudomonas aeruginosa PA14 PA4459 harboring mutation in Conserved hypothetical protein by Etest method; type: functional; in short: as §2
[8] = test system: Pseudomonas aeruginosa; assay: Antimicrobial activity against Pseudomonas aeruginosa PA14 PA0958 harboring oprD mutant gene by Etest method; type: functional; in short: as §1
[9] = test system: Pseudomonas aeruginosa; assay: Antimicrobial activity against Pseudomonas aeruginosa PA14 PA0770 harboring rnc mutant gene by Etest method; type: functional; in short: as §1
[10] = test system: Pseudomonas aeruginosa; assay: Antimicrobial activity against Pseudomonas aeruginosa PA14 PA14_59780 harboring rcsC mutant gene by Etest method; type: functional; in short: as §1
[11] = test system: Pseudomonas aeruginosa; assay: Antimicrobial activity against Pseudomonas aeruginosa PA14 PA0479 harboring mutation in putative transcriptional regulator, LysR family by Etest method; type: functional; in short: as §1
[12] = test system: Pseudomonas aeruginosa; assay: Antimicrobial activity against Pseudomonas aeruginosa PA14 PA2621 harboring clpS mutant gene by Etest method; type: functional; in short: as §1
[13] = test system: Pseudomonas aeruginosa; assay: Antimicrobial activity against Pseudomonas aeruginosa PA14 PA4402 harboring argJ mutant gene by Etest method; type: functional; in short: as §2
[14] = test system: Pseudomonas aeruginosa; assay: Antimicrobial activity against wild type Pseudomonas aeruginosa harboring pBBR1MCS-3 by Etest method
[15] = test system: Pseudomonas aeruginosa; assay: Antimicrobial activity against Pseudomonas aeruginosa PA14 PA3259 harboring mutation in conserved hypothetical protein by Etest method; type: functional; in short: as §2
[16] = test system: Pseudomonas aeruginosa; assay: Antimicrobial activity against Pseudomonas aeruginosa PA14 PA4550 harboring fimU mutant gene by Etest method; type: functional; in short: as §2
[17] = test system: Pseudomonas aeruginosa; assay: Antimicrobial activity against Pseudomonas aeruginosa PA14 PA5130 harboring mutation in putative rhodanese-like domain protein by Etest method; type: functional; in short: as §2
[18] = test system: Pseudomonas aeruginosa; assay: Antimicrobial activity against Pseudomonas aeruginosa PA14 PA5174 harboring mutation in putative beta-ketoacyl synthase by Etest method; type: functional; in short: as §2
[19] = test system: Pseudomonas aeruginosa; assay: Antimicrobial activity against Pseudomonas aeruginosa PA14 PA2615 harboring ftsK mutant gene by Etest method; type: functional; in short: as §1
[20] = test system: Pseudomonas aeruginosa; assay: Antimicrobial activity against Pseudomonas aeruginosa PA14 PA4269 harboring rpoC mutant gene by Etest method; type: functional; in short: as §2
[21] = test system: Pseudomonas aeruginosa; assay: Antimicrobial activity against Pseudomonas aeruginosa PA14 PA2023 harboring galU mutant gene by Etest method; type: functional; in short: as §1
[22] = test system: Pseudomonas aeruginosa; assay: Antimicrobial activity against Pseudomonas aeruginosa PA14 PA4069 harboring mutation in putative dTDP-4-rhamnose reductase-related protein by Etest method; type: functional; in short: as §2
[23] = test system: Pseudomonas aeruginosa; assay: Antimicrobial activity against Pseudomonas aeruginosa PA14 PA4005 harboring mutation in conserved hypothetical protein by Etest method; type: functional; in short: as §2
[24] = test system: Pseudomonas aeruginosa; assay: Antimicrobial activity against Pseudomonas aeruginosa harboring mucD mutant gene by Etest method
[25] = test system: Pseudomonas aeruginosa; assay: Antimicrobial activity against Pseudomonas aeruginosa PA14 PA1553 harboring mutation in putative cytochrome c oxidase, cbb3 type, subunit II by Etest method; type: functional; in short: as §1
[26] = test system: Pseudomonas aeruginosa; assay: Antimicrobial activity against Pseudomonas aeruginosa PA14 PA4745 harboring nusA mutant gene by Etest method; type: functional; in short: as §2
[27] = test system: Pseudomonas aeruginosa; assay: Antimicrobial activity against Pseudomonas aeruginosa PA14 PA0420 harboring bioA mutant gene by Etest method; type: functional; in short: as §1
[28] = test system: Pseudomonas aeruginosa; assay: Antimicrobial activity against Pseudomonas aeruginosa PA14 PA3721 harboring nalC mutant gene by Etest method; type: functional; in short: as §2
[29] = test system: Pseudomonas aeruginosa; assay: Antimicrobial activity against Pseudomonas aeruginosa PA14 PA3262 harboring fklB mutant gene by Etest method; type: functional; in short: as §2
[30] = test system: Pseudomonas aeruginosa; assay: Antimicrobial activity against Pseudomonas aeruginosa PA14 PA3589 harboring mutation in acetyl-coenzyme A (CoA) acetyltransferase (thiolase) by Etest method; type: functional; in short: as §2
[31] = test system: Pseudomonas aeruginosa; assay: Antimicrobial activity against Pseudomonas aeruginosa PA14 PA0402 harboring pyrB mutant gene by Etest method; type: functional; in short: as §1
[32] = test system: Pseudomonas aeruginosa; assay: Antimicrobial activity against Pseudomonas aeruginosa harboring pBBR-mucD complemented gene by Etest method
[33] = test system: Pseudomonas aeruginosa; assay: Antimicrobial activity against Pseudomonas aeruginosa PA14 PA3145 harboring wbpL mutant gene by Etest method; type: functional; in short: as §1

Measured: MIC

C[C@@H](O)[C@H]1C(=O)N2C(C(=O)O)=C(SCCNC=N)C[C@H]12 [IMIPENEM ANHYDROUS]
0.125 µg/mL: [18] | [27]
0.064 µg/mL: [23]
0.094 µg/mL: [21]
0.25 µg/mL: [6] | [7] | [22] | [24] | [26] | [29]
0.75 µg/mL: [9]
2 µg/mL: [8]
1 µg/mL: [11] | [25]
0.19 µg/mL: [2] | [17] | [19]
0.38 µg/mL: [3] | [4] | [12] | [13] | [31] | [33]
0.5 µg/mL: all other assays above
